Results taken from ChEMBL document CHEMBL3085728, “Conformational modifications of gB from herpes simplex virus type 1 analyzed by synthetic peptides” (J Med Chem, 2013).
Each block holds one substance with its values, some of them ahead of it. Calls of active or inactive are those of the source. No cut-off for these calls is given here.

Legend:
[1] = tested on: Vero; experiment: Cytotoxicity against African green monkey Vero cells at 10 to 500 uM after 24 hrs by LDH assay; format: cell-based; conditions: chlorocebus sabaeus
Procedure, shortened: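 Vero monolayers exposed to peptides at 10, 50, 100, 200, 250 and 500 μM for 24 h; viability read by lactate dehydrogenase release with a commercial cytotoxicity detection kit, compared against untreated cells.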

[2] = tested on: Human alphaherpesvirus 1; experiment: Antiviral activity against Herpes simplex virus type 1 assessed as inhibition of viral entry into African green monkey Vero cells at 100 uM compound preincubated with virus for 45 mins followed by viral titration measured 48 hrs post viral titration by plaque formation assay relative to control; format: functional; conditions: Human alphaherpesvirus 1, Vero
[3] = tested on: Human alphaherpesvirus 1; experiment: Antiviral activity against Herpes simplex virus type 1 assessed as inhibition of viral entry into African green monkey Vero cells at 20 to 200 uM compound treated post viral titration for 30 mins measured 48 hrs post viral titration by plaque formation assay; format: functional, organism-based
[4] = tested on: Human alphaherpesvirus 1; experiment: Antiviral activity against Herpes simplex virus type 1 assessed as inhibition of viral entry into African green monkey Vero cells compound co-treated with cells and viral inoculum for 45 mins measured after 48 hrs by plaque formation assay; format: functional, organism-based; conditions: Human alphaherpesvirus 1, Vero
Procedure, shortened: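 Cotreatment: Vero cells exposed to peptide (10–200 μM, serum-free DMEM) together with serial dilutions of LacZ HSV-1 inoculum for 45 min at 37 °C. Nonpenetrated virus inactivated by pH 3.0 citrate, then 48 h at 37 °C in DMEM with CMC; X-gal staining, plaques counted. Triplicates; inhibition percentage vs no-peptide control.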

Substance: H-YNHIQRHVNDMLGRVKKAWEE-OH
Activity [1]: Non-toxic

Substance: H-YNHIQRHVNDMLGR-OH
inhibition at 100 µM [2]: 100%
Activity [1]: Non-toxic
inhibition [3]: inactive

IC50 [4]: 60 µM
Substance: H-FARLQFTYNHIQRHVRDMEGR-OH
inhibition at 100 µM [2]: 100%
Activity [1]: Non-toxic
inhibition [3]: inactive
